Key:
Type in all cases: functional
Mus musculus [1] = assay: BDF1 male mice were administered with 200 mg/kg poand percent change in iron levels was determined in Urine
Procedure, shortened: (§1)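 Hypertransfused male BDF1 mice (canine red cells, washed and heated at 50 °C for 30 min) were dosed orally for 7 days with compound in distilled water or a fine suspension with Polysorbate 80 (2% final). Daily group urine and pooled feces (1 N HCl digest, 90 °C, 30 min, triplicate) were collected, and liver and spleen were homogenized. Iron was measured by atomic absorption and reported as % change vs transfused control.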

Mus musculus [2] = assay: BDF1 male mice were administered with 200 mg/kg po and percent change in iron levels was determined in Feces; procedure, shortened: as §1
Mus musculus [3] = assay: BDF1 male mice were administered with 200 mg/kg po and percent change in iron levels was determined in spleen; procedure, shortened: as §1
Mus musculus [4] = assay: BDF1 male mice were administered with the compound and number of survivors was determined at a dose 200 mg/kg po
Procedure, shortened: (§2)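 Male BDF1 mice were iron-loaded by transfusion of canine red cells. The cells were heparinised, washed twice in isotonic saline and heated at 50 °C for 30 min. Dosing started two days after the last transfusion, once daily for 7 consecutive days. Compounds were given in distilled water or as a fine aqueous suspension with Polysorbate 80 (2% final). Toxic signs were recorded daily and survivors counted per group.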

Mus musculus [5] = assay: BDF1 male mice were administered with 200 mg/kg po and percent change in iron levels was determined in Liver; procedure, shortened: as §1
Mus musculus [6] = assay: BDF1 male mice were administered with 250 mg/kg intraperitoneally and percent change in iron levels was determined in Urine; settings: route intraperitoneal
Procedure, shortened: (§3)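 Male BDF1 mice were hypertransfused with washed, heat-treated (50 °C, 30 min) canine red cells. Starting 2 days after the last transfusion, they received one ip injection daily for 7 days, in distilled water or an aqueous suspension with Polysorbate 80 (2% final). Group urine was collected every 24 h. Feces were digested in 1 N HCl (90 °C, 30 min, triplicate). Liver and spleen were homogenized. Iron was measured by atomic absorption and reported as % change vs transfused controls.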

Mus musculus [7] = assay: BDF1 male mice were administered with 250 mg/kg intraperitoneally and percent change in iron levels was determined in Spleen; settings: route intraperitoneal; procedure, shortened: as §3
Mus musculus [8] = assay: BDF1 male mice were administered with 250 mg/kg intraperitoneally and number of survivors was determined out of 240 tested; settings: route intraperitoneal; procedure, shortened: as §2
Mus musculus [9] = assay: BDF1 male mice were administered with 250 mg/kg intraperitoneally and percent change in iron levels was determined in Liver; settings: route intraperitoneal; procedure, shortened: as §3
Mus musculus [10] = assay: BDF1 male mice were administered with 250 mg/kg intraperitoneally and percent change in iron levels was determined in Feces; settings: route intraperitoneal; procedure, shortened: as §3

CC(=O)Oc1ccccc1CN(CCN(CC(=O)OC(C)(C)C)Cc1ccccc1OC(C)=O)CC(=O)OC(C)(C)C
Iron change (Mus musculus [1]): -4%
Iron change (Mus musculus [2]): -1%
Iron change (Mus musculus [3]): -6%
No. of survivors (Mus musculus [4]): 10
Iron change (Mus musculus [5]): 16%

CC(=O)N(O)CCCCCNC(=O)CCC(=O)N(O)CCCCCNC(=O)CCC(=O)N(O)CCCCCN [DEFEROXAMINE]
Iron change (Mus musculus [6]): 270%
Iron change (Mus musculus [7]): 2%
No. of survivors (Mus musculus [8]): 240
Iron change (Mus musculus [9]): -24%
Iron change (Mus musculus [10]): 7%
